Compounds with a hit are over-represented: about 2% of the library has one in this group of screens.
E-sel inducer – induces E-selectin expression in human endothelial cells; P16581; HUVEC E-selectin immunofluorescence imaging; normalized: neutral wells 0, TNF-alpha wells 100; activation, % at 7.58 µM; actives 0.37% (n = 260,000); AID 686992;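 active = mean E-selectin-positive cell signal at least 10% of the positive control, reached in at least 60% of replicates, without over 20% cell loss; inconclusive = no rule given, readout overlaps actives, possibly toxicity-flagged; inactive = the rest, including those meeting only one limit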
Target sequence (P16581 whole entry, looked up): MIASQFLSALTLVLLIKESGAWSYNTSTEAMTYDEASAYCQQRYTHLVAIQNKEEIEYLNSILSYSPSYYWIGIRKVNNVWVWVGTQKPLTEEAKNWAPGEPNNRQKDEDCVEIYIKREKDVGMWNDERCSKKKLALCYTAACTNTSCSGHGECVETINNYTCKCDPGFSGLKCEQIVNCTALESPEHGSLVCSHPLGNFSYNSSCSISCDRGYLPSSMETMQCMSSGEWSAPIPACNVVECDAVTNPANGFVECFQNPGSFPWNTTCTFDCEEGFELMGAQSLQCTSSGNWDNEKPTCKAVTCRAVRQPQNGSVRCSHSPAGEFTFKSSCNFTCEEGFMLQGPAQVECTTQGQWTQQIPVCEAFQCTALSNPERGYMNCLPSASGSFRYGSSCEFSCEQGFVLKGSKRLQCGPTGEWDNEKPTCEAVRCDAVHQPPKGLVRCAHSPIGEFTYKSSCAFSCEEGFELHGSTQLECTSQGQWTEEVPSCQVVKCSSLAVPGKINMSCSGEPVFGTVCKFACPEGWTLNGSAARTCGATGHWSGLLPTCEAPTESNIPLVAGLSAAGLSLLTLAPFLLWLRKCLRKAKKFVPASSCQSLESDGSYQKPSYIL
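Assay system: HUVEC primary endothelial cells. Input: 3,000 HUVEC seeded per well. Doses: one compound dose added by pin transfer. Read-out basis: % PE-positive cells. Benchmarks: TNF-alpha high, DMSO low. Detection: immunofluorescence imaging. Buffer or medium: EGM-2, gelatin.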
S100A4 MyoIIA – blocks human S100A4 binding to myosin IIA peptide; P26447; S100A4/TAMRA-MyoIIA peptide fluorescence polarization; inhibition, % at 10.7 µM; actives 0.14% (n = 360,000); AID 652163;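 active = mean inhibition of at least 70% across replicates, with every replicate also reaching that level; inconclusive = mean inhibition reaches 70% but some replicates fall short; inactive = mean inhibition below 70%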
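Test system – S100A4 monomer (human) · Compound – single-point compound testing · Schedule – 5 min incubation before reading · Probe or stimulus – TAMRA-labelled myosin IIA heavy-chain peptide probe, 5 nM · Benchmarks – neutral control DMSO, positive control TFP · Medium – Calcium-containing HEPES buffer, pH 7.2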
Xi reactivation – activators of X-chromosome reactivation in mouse fibroblasts | XiGFP mouse fibroblasts, % GFP-positive cells imaging, 3 d; cells co-treated with 5-aza-dC sensitizer; scaled so ellipticine positive control = 100% | activation, % at 7.58 µM | actives 0.055% (n = 360,000);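 active = mean normalized replicate activation at least 10% and every replicate at or above 10%; inconclusive = only one of the two criteria met; inactive = mean below 10% and not all replicates reach 10%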;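 also: 0% = median of on-plate neutral control wells and 100% = ellipticine 6 µM median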
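assay system = SV40-immortalized XiGFP fibroblast cells, line 68-5-11 | buffer or medium = DMEM plus 5-aza-dC sensitizer | doses = single-point pinned compound dosing | times = 3-day compound exposure, then 15 min fixation at room temperature | benchmarks = positive control ellipticine, 6 µM final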
DENV2 CPE – inhibitors of DENV2 cytopathic effect; DENV2-infected cells, cytopathic effect rescue, plate reader; CPE inhibition, % at 9.99 µM; actives 1.7% (n = 350,000); AID 651640; in the data active = CPE inhibition above about 20%, passing the limit was not always enough; inconclusive = no clear call, values can overlap the other calls; tested in BHK-21 cells;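 also: 0% = median of neutral control wells and 100% = median of positive control wells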
Active calls of the source: *; u = inconclusive; x = no result shown.

SMILES	E-sel inducer	S100A4 MyoIIA	Xi reactivation	DENV2 CPE
O=C(C[C@@H]1CC[C@@H]2NC[C@H](O)COC[C@H]2O1)Nc1nccs1	x	-10	x	-1
Cc1ccc(S(=O)(=O)N(C)C[C@H]2Oc3ccc(NC(=O)CCCN(C)C)cc3C(=O)N([C@H](C)CO)C[C@H]2C)cc1	282*	10	-1	3
O=C(OCC(=O)c1ccc(Br)s1)c1ccc(O)cc1	x	-2	0	12
O=C(CSc1ncnc2c1oc1ccccc12)Nc1ccccc1F	0	-12	0	0
COc1ccc(NC(=O)Nc2ccc3c(c2)CC(=O)N([C@H](C)CO)C[C@H](C)[C@H](CN(C)C(=O)NC2CCCCC2)O3)cc1	0	7	0	29*
C[C@H](CO)N1C[C@H](C)[C@H](CN(C)S(=O)(=O)c2ccc(Cl)cc2)OCCCC[C@H](C)Oc2ccc(NC(=O)NC3CCCCC3)cc2C1=O	0	54	0	50*
COc1ccc(NC(=O)Nc2ccc3c(c2)CC(=O)N([C@H](C)CO)C[C@@H](C)[C@H](CN(C)Cc2ccccc2)O3)cc1	0	-2	-1	-13
CO[C@H]1CN(C)C(=O)c2cc(NC(C)=O)ccc2OC[C@H](C)N(C(=O)CC2CC2)C[C@@H]1C	0	2	0	36*
COc1cccc(OC)c1C(=O)N1CCN(Cc2c[nH]c3ccccc23)CC1	1	-10	0	55*
CCN(CC)c1ccc(C=Nc2cccnc2Cl)c(O)c1	0	9	0	15
CC(=O)Nc1cccc(-c2cc3c(c4c2ccn4C)C2CCC3O2)c1 (stereo not drawn)	0	-1	x	-1
COc1ccc(S(=O)(=O)N(C)C[C@H]2Oc3ccc(NS(=O)(=O)c4ccc(F)cc4)cc3CC(=O)N([C@@H](C)CO)C[C@@H]2C)cc1	0	-4	u	77*
Cc1cc(C)nc(N/N=C/C2=C(O)CC(c3ccccc3)CC2=O)n1 (stereo not drawn)	10	0	0	32*
CCCCNC(=O)c1onc(CS(=O)(=O)c2ccccn2)c1C(=O)NCCCC	0	2	0	40*
O=C(C[C@H]1CC[C@H](NC(=O)C2CCOCC2)[C@@H](CO)O1)NCC1CC1	-1	-4	0	34*
C[C@@H]1CN([C@H](C)CO)S(=O)(=O)c2ccc(C3=CCCCC3)cc2O[C@@H]1CN(C)Cc1ccccc1	0	79*	0	19
CCC(=O)Nc1ccc2c(c1)OC[C@H](C)N(Cc1ccccn1)C[C@@H](C)[C@H](OC)CN(C)C2=O	0	-10	0	32*
Cc1ccnc(NC(=O)c2ccc(Cl)c(S(=O)(=O)N3CCCCC3)c2)c1	x	1	0	5
CC(C)Cn1c(=S)[nH]c2cc(C(=O)NCc3ccccc3F)ccc2c1=O	0	2	0	62*
CC(C)NC(=O)Nc1ccc2c(c1)CC(=O)N([C@H](C)CO)C[C@@H](C)[C@@H](CN(C)Cc1ccc(Cl)c(Cl)c1)O2	47*	5	0	18
C[C@@H]1CN([C@@H](C)CO)C(=O)c2cccc(NC(=O)Nc3ccc4c(c3)OCO4)c2O[C@H]1CN(C)Cc1ccc2c(c1)OCO2	0	8	0	22*
C[C@H]1CCCCO[C@H](CN(C)C(=O)C2CCCCC2)[C@@H](C)CN([C@@H](C)CO)C(=O)c2cc(NC(=O)Nc3ccccc3)ccc2O1	2	-11	0	-4
Cc1ccc(S(=O)(=O)N(C)C[C@H]2Oc3ccc(NC(=O)Nc4ccc(C(F)(F)F)cc4)cc3C(=O)N([C@H](C)CO)C[C@H]2C)cc1	1	22	0	44*
C[C@H]1CCCCO[C@@H](CN(C)S(=O)(=O)c2cn(C)cn2)[C@@H](C)CN([C@@H](C)CO)C(=O)c2cc(NS(=O)(=O)c3cccs3)ccc2O1	0	-21	0	-2
C[C@H]1CN([C@@H](C)CO)C(=O)Cc2cc(NC(=O)Cn3cnnn3)ccc2O[C@H]1CN(C)Cc1ccncc1	-3	-11	0	1
SMILES	E-sel inducer	S100A4 MyoIIA	Xi reactivation	DENV2 CPE
Cc1ccc(NC(=O)C2CCN(S(=O)(=O)c3cccc(C(F)(F)F)c3)CC2)nc1	0	4	0	u
C[C@@H]1CCCCO[C@H](CN(C)Cc2ccc(C(F)(F)F)cc2)[C@H](C)CN([C@@H](C)CO)C(=O)c2cc(NC(=O)c3ccccc3)ccc2O1	0	0	0	140*
O=C(NC(=S)Nn1cnc2c(cnn2-c2ccccc2)c1=O)c1ccc(Cl)cc1	x	x	0	x
O=C(/C=C/Nc1ccccc1)c1ccc(Cl)cc1Cl	x	-3	0	-3
C[C@@H]1CN([C@H](C)CO)C(=O)c2cc(C3=CCCC3)cnc2O[C@H]1CN(C)C(=O)C1CCOCC1	0	13	-1	38*
CCCNC(=O)Nc1ccc2c(c1)C(=O)N(C)[C@@H]1CC[C@@H](CC(=O)NCc3ccccc3)O[C@@H]1CO2	0	8	0	56*
O=C(OCC(=O)N1CCc2ccccc21)[C@@H]1CCCN1S(=O)(=O)c1ccccc1F	0	-14	0	49*
CO[C@@H]1CN(C)C(=O)c2ccc(NS(=O)(=O)c3ccc(C)cc3)cc2OC[C@H](C)NC[C@H]1C	0	-1	0	4
